Measurements taken from ChEMBL document CHEMBL1152859, “The novel phosphoramidate derivatives of NSAID 3-hydroxypropylamides: synthesis, cytostatic and antiviral activity evaluations” (Eur J Med Chem, 2009).
The source made the active and inactive calls. The rule behind the calls is not given here.

Experiments:
[1] = tested on: Human alphaherpesvirus 1; assay: Antiviral activity against Herpes simplex virus 1 infected in HEL cells assessed as inhibition of virus-induced cytopathicity; type: functional, organism-based
[2] = tested on: Coxsackievirus B4; assay: Antiviral activity against Coxsackievirus B4 infected in human HeLa cells assessed as inhibition of virus-induced cytopathicity; type: functional, organism-based
How it was run: (§1)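 Cells were infected with 100 CCID50 of virus for 2 h, then residual virus was removed. Medium with graded compound concentrations was added and cultures were kept 3 days at 37 °C. Cytopathogenicity was scored microscopically. EC50 is the concentration reducing virus-induced cytopathogenicity by 50%.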

[3] = tested on: HeLa; assay: Cytostatic activity against human HeLa cells after 72 hrs by MTT assay; type: functional, cell-based
How it was run: (§2)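 Monolayer cells were grown in DMEM with 10% FBS, 2 mM L-glutamine, penicillin and streptomycin at 37 °C under 5% CO2. They were seeded on day 0 at 1 × 10⁴ to 3 × 10⁴ cells/ml and exposed to five 10-fold dilutions (10⁻⁸ to 10⁻⁴ M) for 72 h, with a solvent control. Read-out was MTT. Quadruplicates in three experiments (WI 38: one experiment). IC50 by linear regression of percentage-of-growth.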

[4] = tested on: Coxsackievirus B4; assay: Antiviral activity against Coxsackievirus B4 infected in african green monkey Vero cells assessed as inhibition of virus-induced cytopathicity; type: functional, organism-based; how it was run: as §1
[5] = tested on: Human immunodeficiency virus 2; assay: Antiviral activity against HIV2 ROD infected in human CEM cells assessed as inhibition of virus-induced cytopathicity; type: functional, organism-based; details: CCRF-CEM
[6] = tested on: Vesicular stomatitis virus; assay: Antiviral activity against Vesicular stomatitis virus infected in HEL cells assessed as inhibition of virus-induced cytopathicity; type: functional, organism-based
How it was run: (§3)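 Cell cultures were exposed for 2 h to 100 CCID50 of virus, and residual virus was then removed. Infected cells were further incubated with medium containing varying compound concentrations for 3 days at 37 °C. Virus-induced cytopathogenicity was scored microscopically. EC50 is the concentration giving a 50% reduction of cytopathogenicity.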

[7] = tested on: NCI-H460; assay: Cytostatic activity against human H460 cells after 72 hrs by MTT assay; type: functional, cell-based; details: NCI-H460, 72 h; how it was run: as §2
[8] = tested on: MCF7; assay: Cytostatic activity against human MCF7 cells after 72 hrs by MTT assay; type: functional, cell-based; details: MCF7, 72 h; how it was run: as §2
[9] = Cytostatic activity against human WI38 cells after 72 hrs by MTT assay; type: ADME, cell-based; details: WI-38, 72 h; how it was run: as §2
[10] = tested on: Human alphaherpesvirus 2; assay: Antiviral activity against Herpes simplex virus 2 infected in HEL cells assessed as inhibition of virus-induced cytopathicity; type: functional, organism-based
[11] = tested on: Mammalian orthoreovirus 1; assay: Antiviral activity against Reovirus 1 infected in african green monkey Vero cells assessed as inhibition of virus-induced cytopathicity; type: functional, organism-based; how it was run: as §1
[12] = Cytostatic activity against human Molt4/C8 cells after 72 hrs by MTT assay; type: functional, cell-based; details: MOLT-4, 72 h
[13] = tested on: CCRF-CEM; assay: Cytostatic activity against human CEM cells after 72 hrs by MTT assay; type: functional, cell-based
[14] = tested on: Cytomegalovirus; assay: Antiviral activity against Cytomegalovirus infected in HEL cells assessed as inhibition of virus-induced cytopathicity; type: functional, organism-based
How it was run: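 Confluent HEL fibroblasts were infected with CMV strains Davis and AD-169 at 100 PFU per well for 2 h, then virus was removed. Graded concentrations were added in duplicate and cultures kept 7 days at 37 °C. Cytopathogenicity was scored microscopically after ethanol fixation and Giemsa staining. EC50 is the 50% reduction.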

[15] = tested on: Vaccinia virus; assay: Antiviral activity against Vaccinia virus infected in HEL cells assessed as inhibition of virus-induced cytopathicity; type: functional, organism-based; details: Orthopoxvirus vaccinia; how it was run: as §3
[16] = tested on: MIA PaCa-2; assay: Cytostatic activity against human MIAPaCa2 cells after 72 hrs by MTT assay; type: functional, cell-based; details: MIA PaCa-2, 72 h; how it was run: as §2
[17] = tested on: Sindbis virus; assay: Antiviral activity against Sindbis virus infected in african green monkey Vero cells assessed as inhibition of virus-induced cytopathicity; type: functional, organism-based; how it was run: as §1
[18] = tested on: Respiratory syncytial virus; assay: Antiviral activity against Respiratory syncytial virus infected in human HeLa cells assessed as inhibition of virus-induced cytopathicity; type: functional, organism-based; how it was run: as §1
[19] = tested on: SW-620; assay: Cytostatic activity against human SW620 cells after 72 hrs by MTT assay; type: functional, cell-based; details: SW-620, 72 h; how it was run: as §2
[20] = tested on: Human respirovirus 3; assay: Antiviral activity against Parainfluenza-3 virus infected in african green monkey Vero cells assessed as inhibition of virus-induced cytopathicity; type: functional, organism-based; how it was run: as §1
[21] = tested on: Human alphaherpesvirus 3; assay: Antiviral activity against Varicella-Zoster virus infected in HEL cells assessed as inhibition of virus-induced cytopathicity; type: functional, organism-based
[22] = tested on: L1210; assay: Cytostatic activity against mouse L1210 cells after 48 hrs by MTT assay; type: functional, cell-based; details: L1210, 48 h
[23] = tested on: Human immunodeficiency virus 1; assay: Antiviral activity against HIV1 3B infected in human CEM cells assessed as inhibition of virus-induced cytopathicity; type: functional, organism-based; details: CCRF-CEM
[24] = tested on: Vesicular stomatitis virus; assay: Antiviral activity against Vesicular stomatitis virus infected in human HeLa cells assessed as inhibition of virus-induced cytopathicity; type: functional, organism-based; how it was run: as §3
[25] = tested on: Punta Toro virus; assay: Antiviral activity against Punta Toro virus infected in african green monkey Vero cells assessed as inhibition of virus-induced cytopathicity; type: functional, organism-based; how it was run: as §1

SMILES	Activity [1]	Activity [2]	IC50 [3] [µM]	Activity [4]	Activity [5]	Activity [6]	IC50 [7] [µM]	IC50 [8] [µM]	IC50 [9] [µM]	Activity [10]	Activity [11]	IC50 [12] [µM]	IC50 [13] [µM]	Activity [14]	Activity [15]	IC50 [16] [µM]	Activity [17]	Activity [18]	IC50 [19] [µM]	Activity [20]	also measured
COC(=O)[C@H](C)NP(=O)(OCCCNC(=O)Cc1ccccc1Nc1c(Cl)cccc1Cl)Oc1ccc(Cl)cc1 (stereo not given in full)	inactive	inactive	16	inactive	inactive	inactive	17	9	18	inactive	inactive	9.7	22	inactive	inactive	16	inactive	inactive	16	inactive	Activity [21]: inactive; IC50 [22]: 13 µM; Activity [23]: inactive; Activity [24]: inactive; Activity [25]: inactive
COC(=O)[C@H](C)NP(=O)(OCCCNC(=O)Cc1c(C)n(C(=O)c2ccc(Cl)cc2)c2ccc(OC)cc12)Oc1ccc(Cl)cc1 (stereo not given in full)	inactive	inactive	17	inactive	inactive	inactive	18	16	16	inactive	inactive	28	11	inactive	inactive	8	inactive	inactive	15	inactive	Activity [21]: inactive; IC50 [22]: 24 µM; Activity [23]: inactive; Activity [24]: inactive; Activity [25]: inactive
COC(=O)[C@H](C)NP(=O)(OCCCNC(=O)C(C)c1ccc(CC(C)C)cc1)Oc1ccc(Cl)cc1 (stereo not given in full)	inactive	inactive	15	inactive	inactive	inactive	19	14	21	inactive	inactive	48	90	inactive	inactive	13	inactive	inactive	21	inactive	Activity [21]: inactive; IC50 [22]: 64 µM; Activity [23]: inactive; Activity [24]: inactive; Activity [25]: inactive
COC(=O)[C@H](C)NP(=O)(OCCCNC(=O)C(C)c1cccc(C(=O)c2ccccc2)c1)Oc1ccc(Cl)cc1 (stereo not given in full)	inactive	inactive	19	inactive	inactive	inactive	18	14	30	inactive	inactive	40	40	inactive	inactive	14	inactive	inactive	17	inactive	Activity [21]: inactive; IC50 [22]: 44 µM; Activity [23]: inactive; Activity [24]: inactive; Activity [25]: inactive
